TRPC6 inh: mouse TRPC6 channel inhibitors, primary screen, cell-based, HEK293, membrane potential dye. 310,000 compounds, 1.1% hits. Short transient receptor potential channel 6 (Mus musculus), Q61143. B-score at 10 µM. ACh-evoked depolarization; hits give low values;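 active = B-score under library mean minus 3 SD, initial fluorescence not abnormally high, positive integrated signal ratio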;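 also: B-score derived from integrated fluorescence ratio over the kinetic read; more negative B-score means stronger inhibition of depolarization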
Target sequence (Q61143 whole entry, looked up): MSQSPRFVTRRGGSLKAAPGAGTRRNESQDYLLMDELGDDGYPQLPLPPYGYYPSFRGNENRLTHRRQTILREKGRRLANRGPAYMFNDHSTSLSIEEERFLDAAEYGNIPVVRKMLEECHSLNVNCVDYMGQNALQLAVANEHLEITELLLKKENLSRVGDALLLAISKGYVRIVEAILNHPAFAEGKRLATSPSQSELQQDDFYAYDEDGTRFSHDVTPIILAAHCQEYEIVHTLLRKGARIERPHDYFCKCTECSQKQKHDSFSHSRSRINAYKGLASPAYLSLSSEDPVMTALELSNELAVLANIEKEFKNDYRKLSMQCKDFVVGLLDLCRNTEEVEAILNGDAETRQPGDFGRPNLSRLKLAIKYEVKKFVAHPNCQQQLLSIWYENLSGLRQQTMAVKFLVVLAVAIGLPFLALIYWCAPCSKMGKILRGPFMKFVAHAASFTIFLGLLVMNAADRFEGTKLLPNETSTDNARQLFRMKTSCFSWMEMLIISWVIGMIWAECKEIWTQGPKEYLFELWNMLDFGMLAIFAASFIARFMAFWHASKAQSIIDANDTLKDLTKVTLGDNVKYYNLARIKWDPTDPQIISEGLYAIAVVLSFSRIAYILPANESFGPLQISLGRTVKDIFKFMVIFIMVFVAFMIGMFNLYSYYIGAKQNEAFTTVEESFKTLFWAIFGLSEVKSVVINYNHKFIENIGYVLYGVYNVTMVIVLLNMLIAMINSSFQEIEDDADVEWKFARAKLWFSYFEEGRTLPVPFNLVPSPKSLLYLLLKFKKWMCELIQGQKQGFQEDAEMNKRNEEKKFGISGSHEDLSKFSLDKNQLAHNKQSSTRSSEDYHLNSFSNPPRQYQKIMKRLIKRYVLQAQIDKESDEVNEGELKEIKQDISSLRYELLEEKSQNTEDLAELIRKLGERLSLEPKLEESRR
TRPC4 potent: positive allosteric modulators of TRPC4, primary screen, cell-based, mouse TRPC4beta, HEK293 mu-opioid, Fluo-4 calcium; Short transient receptor potential channel 4 (Mus musculus), Q9QUQ5; AID 2227, 2009; DAMGO EC20, Fluo-4 Ca2+ flux; hits give high values; B-score at 10 µM; 310,000 compounds, 0.42% hits;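 active = B-score of calcium response area above 5 SD of library B-scores, with initial fluorescence ratio within 5 SD of library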;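 also: B-score of integrated fluorescence ratio over time as area under calcium response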
TRPC6 activator: mouse TRPC6 channel activators, primary screen, cell-based, HEK293, membrane potential dye; Short transient receptor potential channel 6 (Mus musculus), Q61143; HEK293-TRPC6 membrane potential dye fluorescence; hits give high values; B-score at 10 µM; 310,000 compounds, 0.13% hits; AID 2550, 2010;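 active = B-score of the integrated fluorescence ratio above library mean plus 3 SD, and starting fluorescence ratio within library mean plus 5 SD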;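 also: higher score means more depolarization so channel activation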
TRPC4 act: activators of mouse TRPC4 channel, primary screen, Fluo4 calcium, HEK293 TRPC4beta/mu-opioid cells; Fluo4 calcium fluorescence; hits give high values; B-score at 10 µM; 310,000 compounds, 0.49% hits; Short transient receptor potential channel 4 (Mus musculus), Q9QUQ5;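 active = B-score above 5 SD of library B-scores, and initial fluorescence ratio not above library mean plus 5 SD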;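 also: positive B-score marks a calcium rise read as TRPC4 activation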
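Technique: kinetic Fluo4 calcium fluorescence; Test system: TRPC4beta and mu-opioid receptor HEK293 stable cells; Measure: B-scored integrated calcium fluorescence ratio; Benchmarks: low control buffer alone, high control maximal DAMGO; Schedule: 45 min room-temperature Fluo4 loading, 110 s read.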
TRPC4 block: inhibitors of mouse TRPC4 channel, primary screen, Fluo4 calcium, HEK293 TRPC4beta/mu-opioid cells; Short transient receptor potential channel 4 (Mus musculus), Q9QUQ5; DAMGO-evoked Fluo4 calcium flux; hits give low values; B-score at 10 µM; 300,000 compounds, 0.39% hits;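 active = B-score over 3 SD under the library average, no early fluorescence shift, positive overall ratio signal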
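Signal: kinetic Fluo4 fluorescence imaging of calcium influx. Material: stable TRPC4beta/mu-opioid receptor HEK293 cells. Probe or stimulus: DAMGO in two steps, submaximal then maximal.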
* hit, by the source's call. Compounds with a hit are over-represented: about 2.3% of the library has one in this group of screens.

Screening Cc1cc(C)n2c(nc3ccccc32)c1C(=O)NN returned TRPC6 inh inactive, TRPC4 potent inactive, TRPC6 activator inactive, TRPC4 act inactive and TRPC4 block inactive.
Fc1ccccc1Sc1ccccc1CNC1=NCCN1 was read as TRPC6 inh inactive, TRPC4 potent inactive, TRPC6 activator inactive, TRPC4 act inactive and TRPC4 block -6*.
O=C(Nc1ccc(N2CCCC2)c(Cl)c1)c1ccc([N+](=O)[O-])cc1 was read as TRPC6 inh inactive, TRPC4 potent inactive, TRPC6 activator inactive, TRPC4 act inactive and TRPC4 block inactive.
`CCCCN(CC)CCCNC(=O)c1ccc2c(c1)N(CC)C(=O)c1ccccc1S2(=O)=O` gave TRPC6 inh inactive, TRPC4 potent 14*, TRPC6 activator inactive, TRPC4 act inactive and TRPC4 block inactive.
c1ccc(CNc2nc(-c3cccs3)nc3ccccc23)nc1 was read as TRPC6 inh inactive, TRPC4 potent inactive, TRPC6 activator inactive, TRPC4 act inactive and TRPC4 block -6*.
O=C1CN(C(=O)c2ccc(Br)o2)C(c2ccccc2)c2cc(Br)ccc2N1 (stereo not given) was read as TRPC6 inh inactive, TRPC4 potent 13*, TRPC6 activator inactive, TRPC4 act inactive and TRPC4 block inactive.
CCCC(=O)NC(c1ccccc1)c1ccc2cccnc2c1O (stereo not given) was read as TRPC6 inh -5.8*, TRPC4 potent inactive, TRPC6 activator inactive, TRPC4 act inactive and TRPC4 block inactive.
For COc1cc(OC)c(OC)cc1CN1CCN(C(=O)CC(C)C)CC1 the results were TRPC6 inh inactive, TRPC4 potent inactive, TRPC6 activator inactive, TRPC4 act inactive and TRPC4 block inactive.
For Cn1c(-c2ccccc2)cnc1NCc1ccc(F)cc1 the results were TRPC6 inh inactive, TRPC4 potent inactive, TRPC6 activator inactive, TRPC4 act inactive and TRPC4 block -7*.
Screening Cc1ccc(C(=O)c2no[n+]([O-])c2C(=O)c2ccc(C)cc2)cc1 returned TRPC6 inh inactive, TRPC4 potent 29*, TRPC6 activator inactive, TRPC4 act inactive and TRPC4 block inactive.
Screening O=c1cc(O)n(Cc2ccc(F)cc2)c(=O)[nH]1 returned TRPC6 inh inactive, TRPC4 potent inactive, TRPC6 activator inactive, TRPC4 act inactive and TRPC4 block inactive.
`CCOC(=O)C1CCCN(C(c2ccccn2)c2c(C)[nH]c3ccccc23)C1` (stereo not given) gave TRPC6 inh inactive, TRPC4 potent inactive, TRPC6 activator inactive, TRPC4 act 148* and TRPC4 block inactive.
`Cc1c(C(=O)NC(C(C)C)C(C)C)cccc1[N+](=O)[O-]` gave TRPC6 inh inactive, TRPC4 potent inactive, TRPC6 activator inactive, TRPC4 act inactive and TRPC4 block inactive.
For c1coc(CNc2ncnc3sc4c(c23)CCCCC4)c1 the results were TRPC6 inh inactive, TRPC4 potent inactive, TRPC6 activator inactive, TRPC4 act inactive and TRPC4 block inactive.
Screening Cc1ccc(C(=O)NNC(=S)NC(=O)COc2ccccc2)cc1 returned TRPC6 inh inactive, TRPC4 potent inactive, TRPC6 activator inactive, TRPC4 act 119* and TRPC4 block inactive.
For O=[N+]([O-])c1cc(Cl)cc2c1nc(NCCO)c1ccccc12 the results were TRPC6 inh inactive, TRPC4 potent inactive, TRPC6 activator inactive, TRPC4 act inactive and TRPC4 block inactive.
Cc1cc(C)c2c(=O)n(CC(=O)NCCCN3CCN(c4ccccc4F)CC3)sc2n1 was read as TRPC6 inh inactive, TRPC4 potent inactive, TRPC6 activator inactive, TRPC4 act inactive and TRPC4 block -5*.
Cc1ccc(F)c(NC(=O)c2c(-c3ccccc3)noc2C)c1 was read as TRPC6 inh inactive, TRPC4 potent inactive, TRPC6 activator inactive, TRPC4 act inactive and TRPC4 block inactive.
O=C(CN(C(=O)c1csnn1)c1ccccc1Cl)NC1CCCC1 was read as TRPC6 inh inactive, TRPC4 potent inactive, TRPC6 activator inactive, TRPC4 act inactive and TRPC4 block inactive.
For C#CCSc1nc2sc3c(c2c(=O)n1C)CCC3 the results were TRPC6 inh inactive, TRPC4 potent inactive, TRPC6 activator inactive, TRPC4 act inactive and TRPC4 block inactive.
Cc1cc(Cl)cc(C)c1OCCCCCn1ccnc1 was read as TRPC6 inh inactive, TRPC4 potent inactive, TRPC6 activator inactive, TRPC4 act 86* and TRPC4 block inactive.
`Cc1ccc(C)c(-n2cc(CNC(C)Cn3cncn3)c(-c3ccccc3)n2)c1` (stereo not given) gave TRPC6 inh inactive, TRPC4 potent inactive, TRPC6 activator inactive, TRPC4 act 66* and TRPC4 block inactive.
For CN(Cc1ccccc1)Cc1nc2c(c(=O)n(C)c(=O)n2C)n1CCCc1ccccc1 the results were TRPC6 inh inactive, TRPC4 potent 37*, TRPC6 activator inactive, TRPC4 act inactive and TRPC4 block inactive.
Screening Cc1cccc(N2CCN(Cc3ccoc3)CC2)c1C returned TRPC6 inh inactive, TRPC4 potent inactive, TRPC6 activator inactive, TRPC4 act inactive and TRPC4 block -5*.
COc1ccc(CCN(C)C(=O)C2CCCN(C3CCN(Cc4ccccc4)CC3)C2)cc1OC (stereo not given) was read as TRPC6 inh inactive, TRPC4 potent inactive, TRPC6 activator inactive, TRPC4 act 131* and TRPC4 block inactive.
`Cc1ccc(CN2CCN(/N=C/C=C/c3ccccc3[N+](=O)[O-])CC2)cc1` gave TRPC6 inh inactive, TRPC4 potent 14*, TRPC6 activator inactive, TRPC4 act inactive and TRPC4 block inactive.
`CCCn1c(O)c(N=NC(=O)CNC(=O)c2ccncc2)c2ccccc21` gave TRPC6 inh inactive, TRPC4 potent inactive, TRPC6 activator inactive, TRPC4 act inactive and TRPC4 block inactive.

Screens (PubChem BioAssay)
